In ChEMBL document CHEMBL1129609, “Synthesis and antiviral activity evaluation of some new aminoadamantane derivatives. 2” (1996):
In brackets after ≈: the same amount, converted by molar mass.

How the values were obtained:
HeLa [1] = test: Antiviral activity of compound was tested against morphology virus infected HeLa cell lines.; type: functional; conditions: Homo sapiens
MDCK [2] = test: Antiviral activity of compound was tested against influenza A,H3N2 virus infected MDCK cell lines.; type: functional; conditions: Canis lupus familiaris
HEF [3] = test: Antiviral activity of compound was tested against vesicular virus infected HEF cell lines.; type: functional; conditions: Homo sapiens
Summary of the method: (§1)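 Human embryonic fibroblasts, from embryonic lung or embryonic skin-muscle, infected with the virus. Endpoint is the minimum inhibitory concentration that reduces virus-induced cytopathicity by 50%. Values are averages of at least two separate experiments.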

CCRF-CEM [4] = test: Antiviral activity of compound were tested against HIV-2 virus infected CEM cell lines.; type: functional; conditions: Homo sapiens
HEF [5] = test: Antiviral activity of compound was tested against HSV-2 virus infected HEF cell lines.; type: functional; conditions: Homo sapiens; summary of the method: as §1
MDCK [6] = test: Antiviral activity tested against influenza A,H1N1 virus infected MDCK cell lines.; type: functional; conditions: Canis lupus familiaris
HEL [7] = test: Antiviral activity of compound was tested against HCMV virus infected HEL cell lines.; type: functional; conditions: Homo sapiens
Summary of the method: (§2)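 Vero (African green monkey kidney), HeLa (human epithelial) or HEL (human embryonic lung) cell monolayers infected with the virus. Readout is the minimum inhibitory concentration that reduces virus-induced cytopathicity by 50%. Values are averages of at least two separate experiments.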

MDCK [8] = test: Antiviral activity of compound was tested against morphology virus infected MDCK cell lines.; type: functional; conditions: Canis lupus familiaris
CCRF-CEM [9] = test: Antiviral activity of compound was tested against viability virus infected CEM cell lines.; type: functional; conditions: Homo sapiens
HEF [10] = test: Antiviral activity of compound was tested against morphology virus infected HEF cell lines.; type: functional; conditions: Homo sapiens
Vero [11] = test: Antiviral activity of compound was tested against Coxsackie B4 virus infected vero cell lines.; type: functional; conditions: Chlorocebus sabaeus; summary of the method: as §2
HeLa [12] = test: Antiviral activity of compound was tested against stomatitis virus infected HeLa cell lines.; type: functional; conditions: Homo sapiens; summary of the method: as §2
Vero [13] = test: Antiviral activity of compound were tested against semliki forest virus infected vero cell lines.; type: functional; conditions: Chlorocebus sabaeus; summary of the method: as §2
Vero [14] = test: Antiviral activity of compound was tested against reo1 virus infected vero cell lines.; type: functional; conditions: Chlorocebus sabaeus; summary of the method: as §2
HEL [15] = test: Antiviral activity of compound was tested against proliferation virus infected HEL cell lines.; type: functional; conditions: Homo sapiens
Vero [16] = test: Antiviral activity of compound was tested against sindbis virus infected vero cell lines.; type: functional; conditions: Chlorocebus sabaeus; summary of the method: as §2
CCRF-CEM [17] = test: Antiviral activity of compound was tested against HIV-1 virus infected CEM cell lines.; type: functional; conditions: Homo sapiens
MDCK [18] = test: Antiviral activity of compound was tested against influenza […] virus infected MDCK cell lines; type: functional; conditions: Canis lupus familiaris
HEL [19] = test: Antiviral activity of compound was tested against TK-VZV virus infected HEL cell lines.; type: functional; conditions: Homo sapiens; summary of the method: as §2
Vero [20] = test: Antiviral activity of compound was tested against morphology virus infected Vero cell lines.; type: functional; conditions: Chlorocebus sabaeus
HEF [21] = test: Antiviral activity of compound was tested against TK-HSV-1 virus infected HEF cell lines.; type: functional; conditions: Homo sapiens; summary of the method: as §1
HeLa [22] = test: Antiviral activity of compound was tested against polio-1 virus infected HeLa cell lines.; type: functional; conditions: Homo sapiens; summary of the method: as §2
[23] = Antiviral activity against influenza A,H2N2 virus infected MDCK cell lines.; type: functional
HEF [24] = test: Antiviral activity of compound was tested against vaccinia virus infected HEF cell lines.; type: functional; conditions: Homo sapiens; summary of the method: as §1
Vero [25] = test: Antiviral activity of compound was tested against parainfluenza 3,[…] virus infected Vero cell lines.; type: functional; conditions: Chlorocebus sabaeus; summary of the method: as §2
HEL [26] = test: Antiviral activity of compound was tested against TK+VZV virus infected HEL cell lines.; type: functional; conditions: Homo sapiens; summary of the method: as §2
HeLa [27] = test: Antiviral activity of compound was tested against Coxsackie B4 virus infected HeLa cell lines.; type: functional; conditions: Homo sapiens; summary of the method: as §2
[28] = test system: Vesicular stomatitis virus; test: Antiviral activity against vesicular stomatitis virus infected HEF cell lines.; type: functional; summary of the method: as §1
Human alphaherpesvirus 1 [29] = test: Antiviral activity against TK-HSV-1 virus infected HEF cell lines.; type: functional; summary of the method: as §1
Human alphaherpesvirus 2 = test: Antiviral activity against HSV-2 virus infected HEF cell lines.; type: functional; summary of the method: as §1
Vaccinia virus = test: Antiviral activity against vaccinia virus infected HEF cell lines.; type: functional; conditions: Orthopoxvirus vaccinia; summary of the method: as §1
Human alphaherpesvirus 1 [30] = test: Antiviral activity against HSV-1 virus infected HEF cell lines.; type: functional; summary of the method: as §1
[31] = test system: Human immunodeficiency virus 2; test: Antiviral activity against HIV-2 virus infected CEM cell lines.; type: functional, CCRF-CEM
Human respirovirus 3 = test: Antiviral activity against parainfluenza 3 virus infected Vero cell lines.; type: functional; summary of the method: as §2

Structure (SMILES) | MIC50 (HeLa [1]) | MIC50 (MDCK [2]) | MIC50 (MDCK [6]) | MIC50 (HEL [7]) | MIC50 (MDCK [8]) | MIC50 (CCRF-CEM [9]) | MIC50 (HEF [10]) | MIC50 (Vero [11]) | MIC50 (HeLa [12]) | MIC50 (Vero [13]) | MIC50 (Vero [14]) | MIC50 (HEL [15]) | MIC50 (Vero [16]) | MIC50 (CCRF-CEM [17]) | MIC50 (MDCK [18]) | MIC50 (HEL [19]) | MIC50 (Vero [20]) | MIC50 (HeLa [22]) | MIC50 [23] | MIC50 (HEL [26]) | further results
CN(C)CC1CCN(C23CC4CC(CC(C4)C2)C3)C1 (stereo not drawn) | 400 µg/mL (≈ 1520 µM) | > 100 µg/mL | > 36 µg/mL | > 20 µg/mL | 400 µg/mL (≈ 1520 µM) | 79 µg/mL (≈ 301 µM) | 40 µg/mL (≈ 152 µM) | > 100 µg/mL | > 200 µg/mL | > 100 µg/mL | > 100 µg/mL | > 50 µg/mL | > 100 µg/mL | > 23 µg/mL | > 100 µg/mL | > 50 µg/mL | > 400 µg/mL | > 200 µg/mL | 16.1 µg/mL (≈ 61.3 µM) | > 20 µg/mL | MIC50 (HEF [3]): > 10 µg/mL; MIC50 (CCRF-CEM [4]): > 40 µg/mL; MIC50 (HEF [5]): > 10 µg/mL; MIC50 (HEF [21]): > 10 µg/mL; MIC50 (HEF [24]): > 10 µg/mL; MIC50 (Vero [25]): > 100 µg/mL; MIC50 (HeLa [27]): > 200 µg/mL
CN1CCOCC12C1CC3CC(C1)CC2C3 (stereo not drawn) | > 400 µg/mL | 53 µg/mL (≈ 239 µM) | 22 µg/mL (≈ 99.4 µM) | > 50 µg/mL | > 250 µg/mL | > 200 µg/mL | > 400 µg/mL | > 400 µg/mL | > 400 µg/mL | > 400 µg/mL | > 400 µg/mL | > 50 µg/mL | > 400 µg/mL | 158 µg/mL (≈ 714 µM) | 60 µg/mL (≈ 271 µM) | > 50 µg/mL | > 400 µg/mL | > 400 µg/mL | 4.3 µg/mL (≈ 19.4 µM) | > 50 µg/mL | MIC50 [28]: > 400 µg/mL; MIC50 (CCRF-CEM [4]): > 200 µg/mL; MIC50 (Human alphaherpesvirus 1 [29]): > 400 µg/mL; MIC50 (Human alphaherpesvirus 2): > 400 µg/mL; MIC50 (Vaccinia virus): > 400 µg/mL; MIC50 (Vero [25]): > 400 µg/mL; MIC50 (Human alphaherpesvirus 1 [30]): > 400 µg/mL; MIC50 (HeLa [27]): > 400 µg/mL
CN(C)CC1CCCN1C12CC3CC(CC(C3)C1)C2 (stereo not drawn) | > 400 µg/mL | 73 µg/mL (≈ 278 µM) | > 70 µg/mL | > 50 µg/mL | > 250 µg/mL | > 200 µg/mL | > 400 µg/mL | > 400 µg/mL | > 400 µg/mL | > 400 µg/mL | > 400 µg/mL | > 50 µg/mL | > 400 µg/mL | 115 µg/mL (≈ 438 µM) | 60 µg/mL (≈ 229 µM) | > 50 µg/mL | > 400 µg/mL | > 400 µg/mL | 32.5 µg/mL (≈ 124 µM) | > 50 µg/mL | MIC50 (HEF [3]): > 200 µg/mL; MIC50 [31]: > 200 µg/mL; MIC50 (Human alphaherpesvirus 1 [29]): > 200 µg/mL; MIC50 (Human alphaherpesvirus 2): > 200 µg/mL; MIC50 (Human respirovirus 3): > 400 µg/mL; MIC50 (HEF [24]): > 200 µg/mL; MIC50 (Human alphaherpesvirus 1 [30]): > 200 µg/mL; MIC50 (HeLa [27]): > 400 µg/mL
